From article PMC8165011 (European journal of medicinal chemistry, 2021)
≈ marks a conversion by molar mass, not a printed value.

Assays:
[1] = test system: tested Gram-positive strains; assay: MIC assay, summary over the tested Gram-positive strains; format: cell-based; conditions: tested Gram-positive strains
In short: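 CLSI standard broth microdilution. Test compound started at 50 µg/ml and serially diluted 2-fold. Run in triplicate.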

[2] = test system: human embryonic kidney (HEK293) cells; assay: Cytotoxicity against HEK293 cell line; format: cell-based; conditions: HEK293 IC50 / MIC for S. aureus ATCC 25923 and ATCC 700699; as high as
In short: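 HEK293 cells kept in EMEM with 10% FBS at 37 °C, 5% CO2. Seeded at 4000 cells/well and treated 24 h with a concentration range of test compound in DMSO. Resazurin (0.15 mg/ml solution as added) incubated 4 h more; fluorescence read at ex 560/em 590 nm. IC50 obtained by curve fitting; selectivity factor computed as IC50/MIC.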

[3] = test system: S. aureus ATCC 25923 preformed biofilm; assay: Biofilm destruction assay; format: cell-based; conditions: 2xMIC
[4] = test system: S. aureus and E. faecalis biofilms; assay: Biofilm inhibition and destruction at 4x and 8xMIC; format: cell-based; conditions: 4x and 8xMIC (data not shown)
[5] = test system: S. aureus UAMS-1 catheter-associated biofilm; assay: In vitro model of catheter-associated biofilm; format: cell-based; conditions: after 2 days of exposure, 20xMIC (40 μg/ml), per catheter
[6] = test system: S. aureus ATCC 700699 (MRSA) stationary phase persister cells; assay: Persister cell killing assay; format: cell-based; conditions: for log reduction of persister cells: within 4 h
[7] = test system: S. aureus ATCC 25923 (MSSA); assay: Multistep; format: cell-based; conditions: sub-lethal exposure, 21 passages
E. faecalis ATCC 29212 = assay: Multistep; format: cell-based; conditions: for increase in resistance (in words): through the 14th passage
S. aureus ATCC 700699 = assay: Time kill assay; format: cell-based; conditions: 4xMIC
In short: (§1)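 Log-phase culture diluted to ~5 × 10^6 CFU/ml in warm CAMHB and exposed to test compound at 4xMIC at 35 °C. Samples taken every 2 h, diluted 10-fold down to 10^-5, and viable counts done by 6×6 drop plating after 18–24 h at 35 °C. Each assay run in triplicate.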

S. aureus ATCC 33591 = assay: Time kill assay; format: cell-based; conditions: 4xMIC
In short: as §1

[8] = test system: DNA synthesis in S. aureus ATCC 29213; assay: Macromolecular synthesis inhibition: DNA synthesis; format: cell-based; conditions: 0.25xMIC
[9] = test system: lipid synthesis in S. aureus ATCC 29213; assay: Macromolecular synthesis inhibition: lipid synthesis; format: cell-based; conditions: MIC
[10] = test system: S. aureus ATCC 25923 biofilm; assay: Biofilm inhibition assay; format: cell-based; conditions: 2xMIC
In short: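 After 24 h at 35 °C: PBS washes, drying at 60 °C for 15 min, 0.1% (w/v) crystal violet for 15 min, solubilisation in 33% acetic acid, OD 620 nm. Controls: broth only, and bacteria with DMSO.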

[11] = test system: E. faecalis clinical isolates (VRE); assay: MIC against clinical isolates of E. faecalis; format: cell-based
[12] = test system: E. faecium clinical isolates (VRE); assay: MIC against clinical isolates of E. faecium; format: cell-based
[13] = test system: S. aureus clinical isolates (MSSA, MRSA); assay: MIC against clinical isolates of S. aureus; format: cell-based; conditions: Staphylococcus aureus
[14] = test system: E. faecalis ATCC 29212 preformed biofilm; assay: Biofilm destruction assay; format: cell-based; conditions: 2xMIC
[15] = test system: S. aureus ATCC 700699 (MRSA); assay: Multistep; format: cell-based; conditions: sub-lethal exposure, 21 passages
[16] = test system: methicillin-sensitive clinical isolate of S. aureus UAMS-1; conditions: breakpoint MIC used for comparison; ref not given; cited from earlier work

O=C(O)c1ccc(-n2cc(CNc3cc(F)cc(C(F)(F)F)c3)c(-c3ccc(C(F)(F)F)cc3)n2)cc1 [Compound 59, 4-[4-[[3-fluoro-5-(trifluoromethyl)anilino]methyl]-3-[4-(trifluoromethyl)phenyl]pyrazol-1-yl]benzoic acid]
antimicrobial activity (in words) [1]: most potent compound | Selectivity factor (IC50/MIC values) [2]: ≤ 13 | preformed biofilm eliminated [3]: around 70% | biofilm inhibition and destruction [4]: > 95% | average CFU counts [5]: 4.74 × 10^5 CFU | log reduction of persister cells ([6]; 2xMIC): ~ 1 log | log reduction of persister cells ([6]; 8xMIC): ~ 3 log | passage at which MIC doubled [7]: 8 passage | increase in resistance (in words) (E. faecalis ATCC 29212): no increase in resistance | time to eliminate more than 3 log values (S. aureus ATCC 700699): ≤ 4 h | log values of bacteria eliminated (S. aureus ATCC 700699; within 4 h of treatment): more than 3 log | time to eliminate more than 3 log values (S. aureus ATCC 33591): ≤ 4 h | log values of bacteria eliminated (S. aureus ATCC 33591; within 4 h of treatment): more than 3 log | inhibition of DNA synthesis [8]: approximately 44% | inhibition of lipid synthesis [9]: 56.2%

O=C(O)c1ccc(-n2cc(CNc3cc(Cl)c(F)c(Cl)c3)c(-c3ccc(C(F)(F)F)cc3)n2)cc1 [Compound 74, 4-[4-[(3,5-dichloro-4-fluoro-anilino)methyl]-3-[4-(trifluoromethyl)phenyl]pyrazol-1-yl]benzoic acid]
Selectivity factor (IC50/MIC values) [2]: ≤ 33 | biofilm formation inhibited [10]: greater than 85% | log reduction of persister cells ([6]; 2xMIC): ~ 1 log | log reduction of persister cells ([6]; 4xMIC): ~ 1 log | log reduction of persister cells ([6]; 8xMIC): ~ 1 log | increase in resistance (in words) (E. faecalis ATCC 29212): no increase in resistance | time to eliminate more than 3 log values (S. aureus ATCC 700699): ≤ 6 h | time to eliminate more than 3 log values (S. aureus ATCC 33591): ≤ 4 h

CN[C@H](CC(C)C)C(=O)N[C@H]1C(=O)N[C@@H](CC(N)=O)C(=O)N[C@H]2C(=O)N[C@H]3C(=O)N[C@H](C(=O)N[C@H](C(=O)O)c4cc(O)cc(O)c4-c4cc3ccc4O)[C@H](O)c3ccc(c(Cl)c3)Oc3cc2cc(c3O[C@@H]2O[C@H](CO)[C@@H](O)[C@H](O)[C@H]2O[C@H]2C[C@](C)(N)[C@H](O)[C@H](C)O2)Oc2ccc(cc2Cl)[C@H]1O [vancomycin, Vancomycin]
MIC ([11]; E. faecalis 1091563, VRE): >32 µg/mL | MIC ([11]; E. faecalis 1091720, VRE): >32 µg/mL | MIC ([11]; E. faecalis 1094112, VRE): >32 µg/mL | MIC ([11]; E. faecalis 1100440, VRE): >32 µg/mL | MIC ([11]; Enterococcus faecalis, VRE): > 32 µg/mL | MIC ([12]; E. faecium 1088168, VRE): >32 µg/mL | MIC ([12]; E. faecium 1088925, VRE): >32 µg/mL | MIC ([12]; E. faecium 1089544, VRE): >32 µg/mL | MIC ([12]; E. faecium 1091282, VRE): >32 µg/mL | MIC ([12]; Enterococcus faecium, VRE): > 32 µg/mL | MIC ([13]; ATCC29213|MRSA|MSSA, S. aureus ATCC 29213, MSSA): 1 µg/mL (≈ 0.69 µM) | MIC ([13]; MRSA|MSSA, S. aureus 1088060, MSSA): 0.5 µg/mL (≈ 0.345 µM) | MIC ([13]; MRSA|MSSA, S. aureus 1088064, MRSA): 0.5 µg/mL (≈ 0.345 µM) | MIC ([13]; MRSA|MSSA, S. aureus 1088105, MSSA): 1 µg/mL (≈ 0.69 µM) | MIC ([13]; MRSA|MSSA, S. aureus 1088610, MRSA): 0.5 µg/mL (≈ 0.345 µM) | MIC ([13]; MRSA|MSSA, S. aureus 1088626, MSSA): 0.5 µg/mL (≈ 0.345 µM) | MIC ([13]; MRSA|MSSA, S. aureus 1088888, MRSA): 1 µg/mL (≈ 0.69 µM) | MIC ([13]; MRSA|MSSA, S. aureus 1089106, MRSA): 1 µg/mL (≈ 0.69 µM) | preformed biofilm destroyed [14]: around 70% | biofilm inhibition and destruction [4]: > 95% | average CFU counts [5]: 1.16 × 10^7 CFU | effect on viability of MRSA persisters (in words) ([6]; 64xMIC): did not affect the viability | passage at which MIC doubled [15]: 7 passage | passage after which resistance increased (E. faecalis ATCC 29212; 14 passages): 7 passage | time to decrease bacterial concentration below detectable limits (S. aureus ATCC 700699): 8 h | time to decrease bacterial concentration below detectable limits (S. aureus ATCC 33591): 8 h | breakpoint MIC [16]: ≥ 2 µg/mL
